Columns and labels:
[1] = Inhibition of human N-myristoyltransferase using H-Gly-Ser-Asn-Lys-Ser-Lys-Pro-Lys-NH2 as substrate by CPM fluorescence assay
Procedure, shortened: (§1)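 IC50 values (mean of two or more determinations) were converted to Ki by Cheng–Prusoff using substrate concentration and Km. For PfNMT, Km was 3.64 μM and substrate was 4.00 μM. The human enzyme values refer to HsNMT1.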

[2] = molecular target: T1, Glycylpeptide N-tetradecanoyltransferase (Plasmodium falciparum (isolate 3D7), UniProt Q8ILW6); test: Inhibition of Plasmodium falciparum N-myristoyltransferase by CPM fluorescence assay; procedure, shortened: as §1
T1 sequence (Q8ILW6 whole entry): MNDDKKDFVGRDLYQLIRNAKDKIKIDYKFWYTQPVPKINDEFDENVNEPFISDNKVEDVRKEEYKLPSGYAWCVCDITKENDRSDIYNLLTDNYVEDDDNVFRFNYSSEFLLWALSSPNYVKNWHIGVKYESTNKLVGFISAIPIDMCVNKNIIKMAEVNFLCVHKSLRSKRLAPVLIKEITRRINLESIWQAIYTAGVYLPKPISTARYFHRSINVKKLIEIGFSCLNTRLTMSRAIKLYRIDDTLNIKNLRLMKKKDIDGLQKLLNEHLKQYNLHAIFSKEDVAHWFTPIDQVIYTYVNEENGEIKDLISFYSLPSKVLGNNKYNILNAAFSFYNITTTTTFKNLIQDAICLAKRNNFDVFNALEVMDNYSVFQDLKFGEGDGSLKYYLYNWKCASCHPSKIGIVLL

[3] = Inhibition of Plasmodium vivax N-myristoyltransferase by CPM fluorescence assay; procedure, shortened: as §1
Plasmodium falciparum [4] = test: Antimicrobial activity against late stage trophozoite form of Plasmodium falciparum 3D7 infected in RBCs after 48 hrs by SYBR green viability assay; assay type: functional, organism-based; conditions: 3D7, 96 h, in the assay text read “after 96 hrs” for “after 48 hrs”
Procedure, shortened: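 Synchronous 3D7 late trophozoites (33–36 h) were used at 0.1–0.2% parasitemia and 2% hematocrit in washed, buffy-coat-free RBCs, in RPMI 1640 with Albumax, gentamycin and L-glutamine. Seven dilutions from 10.0 to 0.014 μM were run in duplicate at 37 °C under 5% CO2, 5% O2, 90% N2. Drug was replaced at 48 h and incubation continued to 96 h. Read-out was SYBR Green I in saponin/Triton lysis buffer, then fluorescence converted to % growth.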

Plasmodium berghei = test: Antimicrobial activity against Plasmodium berghei sporozoites infected in 12 hrs compound pretreated human HepG2 cells assessed as reduction in viability of exoerythrocytic forms measured after 48 hrs of incubation by luciferase bioluminescence assay; assay type: functional, organism-based
Procedure, shortened: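 HepG2-A16-CD81EGFP cells expressing GFP-CD81 were grown in DMEM with 10% FCS, glutamine and penicillin/streptomycin at 37 °C, 5% CO2. They were seeded at 3000 cells/well 24 h before infection. Cells were pretreated 12 h with a 12-point dilution series, then infected with luciferase-expressing P. berghei sporozoites (1000/well). Exoerythrocytic form viability was read by bioluminescence after 48 h. EC50 came from a four-parameter variable-slope fit, mean of two determinations.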

[5] = Cytotoxicity against human HepG2 cells after 72 hrs by MTS assay; assay type: cell-based; conditions: read-out: LD50
Procedure, shortened: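 HepG2 cells grown in DMEM with 10% FBS and penicillin/streptomycin, 37 °C, 5% CO2, seeded at 5000 cells/well. Seven-point dilution series in medium from a 50 mM DMSO stock; DMSO/medium and puromycin control wells. Incubated 72 h, then MTS/PMS added for 4 h and read at 490 nm. LD50 by nonlinear regression, mean of six determinations.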

[6] = Selectivity ratio of Ki for human N-myristoyltransferase to Ki for Plasmodium falciparum N-myristoyltransferase
[7] = Selectivity ratio of Ki for human N-myristoyltransferase to Ki for Plasmodium vivax N-myristoyltransferase
Plasmodium falciparum [8] = test: Antimicrobial activity against blood-stage Plasmodium falciparum 3D7 assessed as inhibition of [3H]hypoxanthine incorporation after 48 hrs by liquid scintillation counting; assay type: functional, organism-based
Plasmodium falciparum [9] = test: Antimicrobial activity against blood-stage Plasmodium falciparum NF54 assessed as inhibition of [3H]hypoxanthine incorporation after 48 hrs by liquid scintillation counting; assay type: functional, organism-based
Procedure, shortened: (§2)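 Modified Desjardins method. Drug was serially diluted 2-fold, and infected blood was added at 0.3% parasitemia and 2.5% hematocrit. Uninfected blood and drug-free wells served as controls. Plates were held at 37 °C under 93% N2, 4% CO2, 3% O2. After 48 h, [3H]hypoxanthine (0.5 μCi/well) was added for a further 24 h, then cells were harvested and scintillation counted. Counts were taken as % of untreated controls, with IC50 by logit regression.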

Plasmodium falciparum [10] = test: Antimicrobial activity against blood-stage Plasmodium falciparum K1 assessed as inhibition of [3H]hypoxanthine incorporation after 48 hrs by liquid scintillation counting; assay type: functional, organism-based; procedure, shortened: as §2
Plasmodium falciparum [11] = test: Antimicrobial activity against blood-stage Plasmodium falciparum Dd2 assessed as inhibition of [3H]hypoxanthine incorporation after 48 hrs by liquid scintillation counting; assay type: functional; procedure, shortened: as §2
[12] = Aqueous solubility of the compound; assay type: physicochemical
Plasmodium falciparum [13] = test: Ratio of EC50 for blood-stage Plasmodium falciparum Dd2 to EC50 for blood-stage Plasmodium falciparum NF54; assay type: functional
[14] = Selectivity ratio of LD50 for human HepG2 cells to EC50 for blood-stage Plasmodium falciparum 3D7; assay type: ADME, cell-based; conditions: read-out: Ratio LD50/EC50
[15] = Selectivity ratio of LD50 for human HepG2 cells to EC50 for blood-stage Plasmodium falciparum NF54; assay type: ADME, cell-based; conditions: read-out: Ratio LD50/EC50
[16] = Selectivity ratio of LD50 for human HepG2 cells to EC50 for blood-stage Plasmodium falciparum K1; assay type: ADME, cell-based; conditions: read-out: Ratio LD50/EC50
[17] = Selectivity ratio of LD50 for human HepG2 cells to EC50 for blood-stage Plasmodium falciparum Dd2; assay type: ADME, cell-based; conditions: read-out: Ratio LD50/EC50

Ki [1] [µM] | Ki [2] [µM] | SMILES | Ki [3] [µM] | EC50 (Plasmodium falciparum [4]) [µM] | also measured
0.031 | 0.026 | COc1cc(CCOC(=O)c2sc3ccccc3c2OC2CCNCC2)cc(OC)c1 | 0.009 | 1.41 | 
 |  | O=C1C(O)=C([C@H]2CC[C@H](c3ccc(Cl)cc3)CC2)C(=O)c2ccccc21 [ATOVAQUONE] |  |  | EC50 (Plasmodium berghei): 0.0005 µM; CC50 at 72 h [5]: > 10 µM
1.54 | 0.247 | c1ccc(CCc2noc(-c3sc4ccccc4c3OC3CCNCC3)n2)cc1 | 0.057 | 3.79 | 
3.95 | 0.212 | COC(c1ccccc1)c1nnc(-c2sc3ccccc3c2OC2CCNCC2)o1 (racemic) | 0.081 |  | 
0.428 | 0.033 | COc1cccc(Cc2nnc(-c3sc4ccccc4c3OC3CCNCC3)o2)c1 | 0.018 | 5.5 | Ratio Ki [6]: 13; Ratio Ki [7]: 24
0.709 | 0.186 | Cc1noc(C)c1CCc1nnc(-c2sc3ccccc3c2OC2CCNCC2)o1 | 0.047 |  | 
0.207 | 0.015 | COc1cc(Cc2noc(-c3sc4ccccc4c3OC3CCNCC3)n2)cc(OC)c1 | 0.005 | 2.49 | 
 |  | CCN(CC)CCCC(C)Nc1ccnc2cc(Cl)ccc12 (configuration not stated) [CHLOROQUINE] |  |  | EC50 (Plasmodium falciparum [8]): 0.006 µM; EC50 (Plasmodium falciparum [9]): 0.013 µM; EC50 (Plasmodium falciparum [10]): 0.255 µM; EC50 (Plasmodium falciparum [11]): 0.328 µM; EC50 (Plasmodium berghei): > 10 µM
1.54 | 0.055 | Cc1n[nH]c(C)c1Cc1nnc(-c2sc3ccccc3c2OC2CCNCC2)o1 | 0.075 | 2.01 | Ratio Ki [6]: 30
> 100 | > 10 | O=C(NCCCc1ccccc1)c1sc2ccccc2c1OC1CCNCC1 | 2.53 |  | 
1.55 | 0.152 | CC(C)(c1ccccc1)c1nnc(-c2sc3ccccc3c2OC2CCNCC2)o1 | 0.032 |  | 
> 100 | > 10 | O=C(NCCOc1ccccc1)c1sc2ccccc2c1OC1CCNCC1 | 2.21 |  | 
1.87 | 1.13 | O=C(OCCOc1ccccc1)c1sc2ccccc2c1OC1CCNCC1 | 0.123 |  | 
2.2 | 0.12 | COc1cccc(CCOC(=O)c2sc3ccccc3c2OC2CCNCC2)c1 | 0.059 | 4.2 | 
1.19 | 0.12 | c1ccc(Cc2nc(-c3sc4ccccc4c3OC3CCNCC3)no2)cc1 | 0.013 |  | 
0.192 | 0.051 | COc1cccc(Cc2noc(-c3sc4ccccc4c3OC3CCNCC3)n2)c1 | 0.008 | 1.45 | 
1.05 | 0.113 | Cc1noc(C)c1Cc1nnc(-c2sc3ccccc3c2OC2CCNCC2)o1 | 0.038 | 5.02 | Ratio Ki [6]: 8

Ki [1] [µM] | Ki [2] [µM] | SMILES | Ki [3] [µM] | EC50 (Plasmodium falciparum [4]) [µM] | also measured
0.976 | 0.098 | c1ccc(C2(c3nnc(-c4sc5ccccc5c4OC4CCNCC4)o3)CC2)cc1 | 0.034 |  | 
> 100 | > 10 | O=C(NCCc1ccccc1)c1sc2ccccc2c1OC1CCNCC1 | 3.78 |  | 
0.788 | 0.071 | c1ccc(Cc2noc(-c3sc4ccccc4c3OC3CCNCC3)n2)cc1 | 0.016 | 2.3 | 
0.1 | 0.05 | COc1cccc(Cc2nc(-c3sc4ccccc4c3OC3CCNCC3)no2)c1 | 0.006 | 3.26 | 
2.07 | 0.334 | CC(c1ccccc1)c1nnc(-c2sc3ccccc3c2OC2CCNCC2)o1 (racemic) | 0.077 |  | 
10.4 | 0.677 | O=C(OCCc1ccccc1)c1sc2ccccc2c1OC1CCNCC1 | 0.072 | 5.6 | 
2.77 | 0.391 | FC(F)(c1ccccc1)c1nnc(-c2sc3ccccc3c2OC2CCNCC2)o1 | 0.182 |  | 
1.37 | 0.077 | c1ccc(Cc2nnc(-c3sc4ccccc4c3OC3CCNCC3)o2)cc1 | 0.039 | 9.5 | 
1.92 | 0.465 | c1ccc(C(c2ccccc2)c2nnc(-c3sc4ccccc4c3OC3CCNCC3)o2)cc1 | 0.142 |  | 
0.824 | 0.124 | Cc1nn(C)c(C)c1CCc1nnc(-c2sc3ccccc3c2OC2CCNCC2)o1 | 0.032 |  | 
0.05 | 0.015 | COc1cc(Cc2nc(-c3sc4ccccc4c3OC3CCNCC3)no2)cc(OC)c1 | 0.008 | 3.5 | 
2.45 | 0.125 | OC(c1ccccc1)c1nnc(-c2sc3ccccc3c2OC2CCNCC2)o1 (racemic) | 0.035 | 7.34 | 
0.893 | 0.27 | c1ccc(Cc2n[nH]c(-c3sc4ccccc4c3OC3CCNCC3)n2)cc1 | 0.071 |  | 
2.25 | 0.226 | Cc1n[nH]c(C)c1CCc1nnc(-c2sc3ccccc3c2OC2CCNCC2)o1 |  |  | 
0.871 | 0.163 | Clc1cccc(Cc2noc(-c3sc4ccccc4c3OC3CCNCC3)n2)c1 | 0.058 | 1.21 | 
1.16 | 3.97 | O=C(OCCCc1ccccc1)c1sc2ccccc2c1OC1CCNCC1 | 0.066 |  | 

SMILES | Ki [1] [µM] | Ki [2] [µM] | Ki [3] [µM] | EC50 (Plasmodium falciparum [4]) [µM] | also measured
Cc1nn(C)c(C)c1Cc1nnc(-c2sc3ccccc3c2OC2CCNCC2)o1 | 0.06 | 0.008 | 0.002 | 0.302 | IC50 [2]: 0.017 µM; EC50 (Plasmodium falciparum [8]): 0.302 µM; EC50 (Plasmodium falciparum [9]): 0.232 µM; EC50 (Plasmodium falciparum [10]): 0.339 µM; EC50 (Plasmodium falciparum [11]): 0.916 µM; EC50 (Plasmodium berghei): 0.372 µM; CC50 at 72 h [5]: 12.3 µM; solubility [12]: > 8 mM; Ratio Ki [6]: 8; Ratio Ki [7]: 30; Ratio EC50 (Plasmodium falciparum [13]): <4; selectivity ratio [14]: ≤ 40; selectivity ratio [15]: ≤ 40; selectivity ratio [16]: ≤ 40; selectivity ratio [17]: 14

— ChEMBL document CHEMBL3232848, “Design and synthesis of high affinity inhibitors of Plasmodium falciparum and Plasmodium vivax N-myristoyltransferases directed by ligand efficiency dependent lipophilicity (LELP)” (J Med Chem, 2014)
